Publication PMC3262149 (Angewandte Chemie (International Ed. in English), 2011)
Square brackets hold non-standard residues; d marks the D form. Side chains are listed from the residue outwards. Peptide text beside a SMILES is read from it. * marks the point of attachment. X1 = O=C(CCS[C@@H]1O[C@H](CO)[C@H](O)[C@H](O)[C@H]1O)*; βGal = OC[C@H]1O[C@@H](*)[C@H](O)[C@@H](O)[C@H]1O; Mpa = O=C(O)CCS

What was measured:
[1] = target: T1, P. aeruginosa lectin LecA (Pseudomonas aeruginosa, UniProt Q05097); test: Isothermal titration calorimetry; type: binding; details: for n′ (stoichiometry, number of occupied lectin galactose binding sites per dendrimer) / ΔH / −T ΔS / r.p./n = (Kd(D-galactose)/Kd(ligand))/n: ITC; for n′ (stoichiometry, number of occupied lectin galactose binding sites per dendrimer) / ΔH / −T ΔS: 0.1 M Tris base, pH 7.5, 25 mM CaCl2, 25 °C, average of two independent runs; for r.p./n = (Kd(D-galactose)/Kd(ligand))/n: relative to D-galactose, per galactose residue
T1 sequence (Q05097 1-122): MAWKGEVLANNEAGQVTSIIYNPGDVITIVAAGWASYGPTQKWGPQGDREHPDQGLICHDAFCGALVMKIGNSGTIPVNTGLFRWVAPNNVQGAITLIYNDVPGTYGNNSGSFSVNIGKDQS

[2] = target: T1, P. aeruginosa lectin LecA; test: Hemagglutination inhibition assay; type: biochemical; details: relative to D-galactose
In short: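 Twofold serial dilutions of test compound were preincubated with LecA for 30 min at 4 °C. Rabbit erythrocytes (5 % solution in PBS) were then added and incubated 1 h at RT. MIC was taken as the highest dilution giving complete inhibition of hemagglutination.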

| SMILES | n′ (stoichiometry, number of occupied lectin galactose binding sites per dendrimer) [1] | ΔH [1] | −T ΔS [1] | r.p./n, relative potency per galactose residue = (MIC(D-galactose)/MIC(ligand))/n [2] | Kd [1] | r.p./n = (Kd(D-galactose)/Kd(ligand))/n [1] |
| --- | --- | --- | --- | --- | --- | --- |
| O=C[C@H](O)[C@@H](O)[C@@H](O)[C@H](O)CO [D-galactose] | 1.1±0.1 | -8.4 ± 0.1 kcal/mol | 2.3 ± 0.4 kcal/mol | – | – | – |
| CC[C@H](C)[C@H](NC(=O)[C@H](CCCCN)NC(=O)[C@H](Cc1ccccc1)NC(=O)[C@H](CCCCNC(=O)[C@H](CC(C)C)NC(=O)[C@@H]1CCCN1C(=O)[C@H](CCCCN)NC(=O)CCS[C@@H]1O[C@H](CO)[C@H](O)[C@H](O)[C@H]1O)NC(=O)[C@H](CC(C)C)NC(=O)[C@@H]1CCCN1C(=O)[C@H](CCCCN)NC(=O)CCS[C@@H]1O[C@H](CO)[C@H](O)[C@H](O)[C@H]1O)C(N)=O [GalBG1] ([Mpa](βGal)KPLK([Leu-Pro-Lys-X1])FKI-NH2) | 2.5±0.3 | -8.3 ± 0.4 kcal/mol | 0.7 ± 0.4 kcal/mol | 2.5 | 2.1 ± 1 µM | 20.5 |
| CC(C)S[C@@H]1O[C@H](CO)[C@H](O)[C@H](O)[C@H]1O [IPTG, isopropyl-β-thiogalactoside] | 1.1±0.1 | -8.9 ± 0.5 kcal/mol | 2.8 ± 0.5 kcal/mol | 2.8 | – | 2.7 |
| O=[N+]([O-])c1ccc(O[C@@H]2O[C@H](CO)[C@H](O)[C@H](O)[C@H]2O)cc1 [NPG, p-nitrophenyl-β-galactoside] | 0.9±0 | -10.0 ± 0.1 kcal/mol | 3.4 ± 0.1 kcal/mol | 5.7 | – | 6.2 |
